In ChEMBL document CHEMBL1146146, “Redesign of aminoglycosides for treatment of human genetic diseases caused by premature stop mutations” (2006):

Experiments:
Bacillus subtilis [1] = experiment: Antibacterial activity against Bacillus subtilis ATCC 6633 at 80 ug/ml; assay type: functional
[2] = system: Protocadherin-15 (Homo sapiens), Q96QU1 [R3X]; experiment: Suppression of human PCDH15 R3X mutation at 80 ug/ml
Summary of the method: (§1)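 In vitro transcription-translation of a reporter plasmid carrying the PCDH15 R3X nonsense mutation (premature UGA C stop), with [35S]methionine and a range of drug concentrations. Products were resolved by SDS-PAGE and quantified by PhosphorImager. Suppression is the 35-kDa product as a share of total (35 + 25 kDa) protein. Translation level is total protein at each concentration relative to the drug-free reaction. Values are means of ≥3 independent experiments; sulfate salts were tested.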

Escherichia coli [3] = experiment: Antibacterial activity against Escherichia coli ATCC 25922 at 80 ug/ml; assay type: functional
[4] = system: Protocadherin-15 (Homo sapiens), Q96QU1 [R3X]; experiment: Effect on human PCDH15 R3X mutation translation level at 80 ug/ml; summary of the method: as §1
Escherichia coli [5] = experiment: Antibacterial activity against Escherichia coli ATCC 25922 at 160 ug/ml; assay type: functional
[6] = system: Protocadherin-15 (Homo sapiens), Q96QU1 [R3X]; experiment: Suppression of human PCDH15 R3X mutation at 160 ug/ml; summary of the method: as §1
[7] = system: Protocadherin-15 (Homo sapiens), Q96QU1 [R3X]; experiment: Effect on human PCDH15 R3X mutation translation level at 160 ug/ml; summary of the method: as §1
Bacillus subtilis [8] = experiment: Antibacterial activity against Bacillus subtilis ATCC 6633 at 160 ug/ml; assay type: functional
[9] = system: Protocadherin-15 (Homo sapiens), Q96QU1 [R3X]; experiment: Effect on human PCDH15 R3X mutation translation level at 30 ug/ml; summary of the method: as §1
Target sequence in this assay (Q96QU1 other isoform, or with tags, fused parts or gaps): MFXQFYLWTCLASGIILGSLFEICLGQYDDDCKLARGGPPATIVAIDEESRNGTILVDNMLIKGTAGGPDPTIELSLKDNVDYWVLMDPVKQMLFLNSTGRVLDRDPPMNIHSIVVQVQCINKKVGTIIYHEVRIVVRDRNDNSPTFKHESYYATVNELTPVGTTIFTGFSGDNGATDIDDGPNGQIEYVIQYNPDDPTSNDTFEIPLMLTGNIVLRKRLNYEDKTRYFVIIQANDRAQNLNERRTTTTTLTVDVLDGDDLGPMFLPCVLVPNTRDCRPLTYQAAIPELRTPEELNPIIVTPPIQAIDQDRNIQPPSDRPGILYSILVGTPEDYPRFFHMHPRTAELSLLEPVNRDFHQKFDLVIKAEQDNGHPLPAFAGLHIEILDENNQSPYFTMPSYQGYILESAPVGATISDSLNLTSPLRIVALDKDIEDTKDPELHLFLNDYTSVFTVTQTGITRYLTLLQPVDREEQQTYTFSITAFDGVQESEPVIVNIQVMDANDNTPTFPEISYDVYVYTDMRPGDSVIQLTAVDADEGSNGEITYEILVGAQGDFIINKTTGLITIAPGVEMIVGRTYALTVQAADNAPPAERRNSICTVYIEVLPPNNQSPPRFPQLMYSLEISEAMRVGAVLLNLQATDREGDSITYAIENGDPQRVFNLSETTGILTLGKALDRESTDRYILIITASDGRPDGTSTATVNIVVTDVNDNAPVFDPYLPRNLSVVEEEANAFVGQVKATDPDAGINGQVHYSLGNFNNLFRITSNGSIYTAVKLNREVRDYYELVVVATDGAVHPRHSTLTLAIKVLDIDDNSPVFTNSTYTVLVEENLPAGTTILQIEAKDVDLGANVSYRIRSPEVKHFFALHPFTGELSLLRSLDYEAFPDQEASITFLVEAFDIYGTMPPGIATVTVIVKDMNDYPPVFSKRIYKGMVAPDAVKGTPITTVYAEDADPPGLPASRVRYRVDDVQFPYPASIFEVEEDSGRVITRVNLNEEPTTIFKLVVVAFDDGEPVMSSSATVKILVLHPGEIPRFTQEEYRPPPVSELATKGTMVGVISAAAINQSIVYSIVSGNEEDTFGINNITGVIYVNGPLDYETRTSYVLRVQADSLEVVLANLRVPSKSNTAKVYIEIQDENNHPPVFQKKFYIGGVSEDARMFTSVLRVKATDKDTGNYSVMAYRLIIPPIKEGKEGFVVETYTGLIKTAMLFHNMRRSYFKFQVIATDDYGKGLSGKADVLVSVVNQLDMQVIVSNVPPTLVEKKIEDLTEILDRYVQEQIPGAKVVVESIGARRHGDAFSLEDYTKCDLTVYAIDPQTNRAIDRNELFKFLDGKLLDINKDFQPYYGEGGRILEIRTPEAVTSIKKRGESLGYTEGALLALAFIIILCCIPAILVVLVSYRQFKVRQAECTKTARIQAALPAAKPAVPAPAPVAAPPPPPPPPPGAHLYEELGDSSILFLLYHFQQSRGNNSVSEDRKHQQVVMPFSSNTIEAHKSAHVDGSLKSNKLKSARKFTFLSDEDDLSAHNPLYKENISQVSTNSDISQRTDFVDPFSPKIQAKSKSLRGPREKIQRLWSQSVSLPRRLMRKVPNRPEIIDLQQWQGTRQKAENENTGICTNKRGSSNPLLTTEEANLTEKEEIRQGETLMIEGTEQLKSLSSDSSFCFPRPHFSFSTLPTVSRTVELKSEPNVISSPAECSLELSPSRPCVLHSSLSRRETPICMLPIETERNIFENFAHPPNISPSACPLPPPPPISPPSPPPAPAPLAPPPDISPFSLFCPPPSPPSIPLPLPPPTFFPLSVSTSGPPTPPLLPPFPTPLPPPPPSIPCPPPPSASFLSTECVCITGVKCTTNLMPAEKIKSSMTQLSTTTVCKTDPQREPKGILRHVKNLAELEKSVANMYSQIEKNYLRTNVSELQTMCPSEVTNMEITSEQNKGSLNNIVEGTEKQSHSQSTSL

Bacillus subtilis [10] = experiment: Antibacterial activity against Bacillus subtilis ATCC 6633 at 30 ug/ml; assay type: functional, organism-based
[11] = system: Protocadherin-15 (Homo sapiens), Q96QU1 [R3X]; experiment: Suppression of human PCDH15 R3X mutation at 30 ug/ml; summary of the method: as §1
Target sequence in this assay (Q96QU1 other isoform, or with tags, fused parts or gaps): as above

Escherichia coli [12] = experiment: Antibacterial activity against Escherichia coli ATCC 25922 at 30 ug/ml; assay type: functional, organism-based
Bacillus subtilis [13] = experiment: Antibacterial activity against Bacillus subtilis ATCC 6633 at 40 ug/ml; assay type: functional
[14] = system: Protocadherin-15 (Homo sapiens), Q96QU1 [R3X]; experiment: Effect on human PCDH15 R3X mutation translation level at 40 ug/ml
Summary of the method: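 Reporter plasmid carrying the PCDH15 R3X nonsense mutation (premature UGA C stop codon) is transcribed and translated in vitro with [35S]methionine and drug added. Products are resolved by SDS–PAGE and quantified by PhosphorImager. Translation level is total protein (35 + 25 kDa) at each drug concentration relative to total protein without drug. Values are means of at least three independent experiments.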

Escherichia coli [15] = experiment: Antibacterial activity against Escherichia coli ATCC 25922 at 40 ug/ml; assay type: functional
[16] = system: Protocadherin-15 (Homo sapiens), Q96QU1 [R3X]; experiment: Suppression of human PCDH15 R3X mutation at 40 ug/ml
Summary of the method: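 The PCDH15 R3X (UGA C) reporter is coupled-transcribed and translated in vitro in the presence of [35S]methionine, then run on SDS–PAGE with PhosphorImager quantification. Suppression is the fraction of the 35-kDa read-through product out of total protein (35-kDa plus 25-kDa truncated product). Values are averages of at least three independent experiments.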

Compound | MIC (Bacillus subtilis [1]) [µg/mL] | Activity [2] [%] | MIC (Escherichia coli [3]) [µg/mL] | Activity [4] [%] | other results
NC[C@H]1O[C@@H](O[C@@H]2[C@@H](N)[C@@H](O[C@H]3[C@H](O)[C@@H](O)[C@H](N)C[C@@H]3N)O[C@H](CO)[C@H]2O)[C@H](O)[C@@H]1O.O=S(=O)(O)O | 48 | 2.9 | 192 | 98 | –
NC[C@H]1O[C@@H](O[C@@H]2[C@@H](O)[C@H](N)C[C@H](N)[C@H]2O[C@H]2O[C@H](CO)[C@@H](O)[C@H](O)[C@H]2N)[C@H](O)[C@@H]1O.O=S(=O)(O)O | 48 | 21 | > 512 | 72 | –
N[C@H]1[C@@H](O[C@H]2[C@H](O)[C@@H](O)[C@H](N)C[C@@H]2N)O[C@H](CO)[C@@H](O)[C@@H]1O[C@@H]1O[C@H](CO)[C@@H](O)[C@H]1O.O=S(=O)(O)O | – | – | – | – | MIC (Escherichia coli [5]): > 512 µg/mL; Activity [6]: < 1%; Activity [7]: 82%; MIC (Bacillus subtilis [8]): > 512 µg/mL
N[C@H]1[C@@H](O[C@H]2[C@H](O)[C@@H](O)[C@H](N)C[C@@H]2N)O[C@H](CO)[C@@H](O)[C@H]1N.O=S(=O)(O)O | 48 | 2 | 192 | 71 | –
N[C@H]1[C@@H](O[C@H]2[C@H](O[C@@H]3O[C@H](CO)[C@@H](O)[C@H]3O)[C@@H](O)[C@H](N)C[C@@H]2N)O[C@H](CO)[C@@H](O)[C@@H]1O.O=S(=O)(O)O | 64 | 1.3 | 256 | 100 | –
N[C@H]1[C@@H](O[C@H]2[C@H](O)[C@@H](O)[C@H](N)C[C@@H]2N)O[C@H](CO)[C@@H](O)[C@@H]1O.O=S(=O)(O)O [PAROMAMINE SULFATE] | 128 | 6.2 | 512 | 74 | –
GENTAMICIN SULFATE | – | – | – | – | Activity [9]: 40%; MIC (Bacillus subtilis [10]): < 0.5 µg/mL; Activity [11]: 49%; MIC (Escherichia coli [12]): 4 µg/mL
NC[C@@H]1O[C@H](O[C@@H]2[C@@H](O)[C@H](O[C@H]3O[C@H](CO)[C@@H](O)[C@H](O)[C@H]3N)[C@@H](N)C[C@H]2N)[C@@H](O)[C@H]1O.O=S(=O)(O)O | 192 | 4.4 | > 512 | 75 | –
N[C@H]1[C@@H](O[C@H]2[C@H](O)[C@@H](O)[C@H](N)C[C@@H]2N)O[C@H](CO)[C@@H](O)[C@@H]1OCO[C@@H]1[C@@H](N)[C@@H](O[C@H]2[C@H](O)[C@@H](O)[C@H](N)C[C@@H]2N)O[C@H](CO)[C@H]1O.O=S(=O)(O)O | 48 | < 1 | 96 | 22 | –
N[C@H]1[C@@H](O[C@H]2[C@H](O)[C@@H](O[C@H]3O[C@@H](CO)[C@H](O)[C@@H]3O)[C@H](N)C[C@@H]2N)O[C@H](CO)[C@@H](O)[C@@H]1O.O=S(=O)(O)O | 96 | 1.5 | 256 | 74 | –
NC[C@@H]1O[C@H](O[C@H]2[C@@H](O)[C@H](O[C@@H]3[C@@H](O)[C@H](N)C[C@H](N)[C@H]3O[C@H]3O[C@H](CO)[C@@H](O)[C@H](O)[C@H]3N)O[C@@H]2CO)[C@H](N)[C@@H](O)[C@@H]1O.O=S(=O)(O)O [PAROMOMYCIN SULFATE] | 128 | 6.2 | 512 | 74 | MIC (Bacillus subtilis [13]): 8 µg/mL; Activity [14]: 40%; MIC (Escherichia coli [15]): 12 µg/mL; Activity [16]: 49%
